# Hits are enriched below; roughly 3.7% of the tested compounds scored in any of these assays.
# KCNK3 block – human KCNK3 channel inhibitors, primary screen, CHO cells, FluxOR thallium flux, B-score; 0.84% of 340,000 active; FluxOR fluorescence; stronger effect = lower value; B-score at 10 µM;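 active means B-score under library mean minus 4 SD, starting fluorescence ratio at most library mean plus 5 SD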;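 further: more negative B-score means stronger inhibition of thallium flux through KCNK3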
# Target sequence (O14649 whole entry, looked up): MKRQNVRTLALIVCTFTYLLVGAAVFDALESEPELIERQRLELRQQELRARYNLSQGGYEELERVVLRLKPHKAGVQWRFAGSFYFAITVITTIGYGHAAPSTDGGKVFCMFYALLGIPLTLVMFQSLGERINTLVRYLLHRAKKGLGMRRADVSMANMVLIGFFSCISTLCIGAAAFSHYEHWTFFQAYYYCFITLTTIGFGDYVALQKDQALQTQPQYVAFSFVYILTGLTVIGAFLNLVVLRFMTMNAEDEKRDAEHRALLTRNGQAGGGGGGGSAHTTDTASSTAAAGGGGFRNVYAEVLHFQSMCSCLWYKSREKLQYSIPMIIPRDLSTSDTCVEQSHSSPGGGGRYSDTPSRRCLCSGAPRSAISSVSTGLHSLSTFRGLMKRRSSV
# KCNK9 inh – KCNK9 potassium channel inhibitors, primary screen, HEK293 cells, thallium flux | AID 488922, 2010 | 1.2% of 310,000 active | FluxOR thallium flux fluorescence; stronger effect = lower value | Potassium channel subfamily K member 9 (Homo sapiens), Q9NPC2 | B-score at 10 µM;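 active means ratio B-score over 3 SD below the library mean, with starting fluorescence within 5 SD of its mean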;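 further: negative B-score means less thallium flux so channel inhibition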
# KCNQ1 act – potentiators or activators of KCNQ1 channel, primary screen, cell-based, thallium flux, high-throughput | CHO-K1 KCNQ1, thallium flux FluxOR fluorescence; stronger effect = higher value | B-score at 10 µM | 0.35% of 310,000 active;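 active means fluorescence ratio B-score, a plate-corrected score, at least three library SD, with initial intensity B-score within 5 SD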
#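 Assay system: CHO-K1 cells stably expressing KCNQ1; Medium: assay buffer with matched DMSO; Also added: K+/Tl+ depolarizing stimulus; Dosing: single dose; Timing: dye 90 min, compound 20 min, room temperature; Measured by: kinetic FluxOR thallium fluorescence, 10-s 1-Hz baseline, 110-s post-stimulus read; Read-out: peak-minus-minimum fluorescence over initial fluorescence, negative-control normalized, B-scored.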
# KCNQ1 inh – inhibitors of human KCNQ1 channel, primary screen, cell-based, thallium flux, high-throughput | 1.3% of 310,000 active | CHO-K1 KCNQ1, FluxOR thallium flux fluorescence; stronger effect = higher value | B-score at 10 µM;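 active means compounds whose thallium flux B-score, printed positive for inhibition, exceeds three library SD while starting fluorescence stays within three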;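 further: channel opened by potassium depolarization with thallium stimulus after 20 min compound exposure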
# hERG protect – hERG rescue from dofetilide block, primary screen, cell-based, CHO-hERG, FluxOR thallium flux, dofetilide IC70; 0.51% of 310,000 active; Voltage-gated inwardly rectifying potassium channel KCNH2 (Homo sapiens), Q12809; dofetilide IC70 present; activation (rescue from dofetilide block), less the hit threshold, % at 10 µM;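 active means activation above the mean of controls blocked by dofetilide plus 5 SD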;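 further: thallium influx through hERG after potassium depolarization seen as dye fluorescence rise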
# Kir21 block – inhibitors of mouse Kir2.1 inward-rectifier potassium channel. B-score at 10 µM. Inward rectifier potassium channel 2 (Mus musculus), P35561. HEK293-Kir2.1, FluxOR thallium flux fluorescence; stronger effect = lower value. 0.85% of 310,000 active;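 active means fluorescence ratio B-score at or below minus 3 SD of library scores, with starting-brightness B-score within 2 SD, cut at about -4.2 in these data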;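 further: channel flux triggered by added potassium and thallium sulfate stimulus; B-score of peak minus minimum fluorescence over baseline after thallium stimulus; more negative B-score means stronger Kir2.1 block with less thallium influx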
# Numbers stand for hits; n = inactive; x = no result shown.
SMILES,KCNK3 block,KCNK9 inh,KCNQ1 act,KCNQ1 inh,hERG protect,Kir21 block
COc1ccc(Cl)cc1NC(=O)C1CC(=O)N(C2CCCCC2)C1 (centres undefined),n,n,n,n,n,n
CC(=O)N1c2ccc(N=Cc3cc(Br)cc(Br)c3O)cc2CC1C (centres undefined),x,n,8,n,n,n
O=C(Cn1nc(C(=O)O)c2ccccc2c1=O)Nc1cccc(Br)c1,n,n,n,n,n,n
CCCn1c(-c2ccc(OC)cc2)nc2ccccc21,n,n,n,n,n,-4.5
CCOc1ccc(/C=C2/SC(=O)NC2=S)cc1,n,n,112,n,37,n
COC(=O)c1ccc(NN=Nc2ccc(C)cc2)cc1,n,n,n,n,5.1,n
CS(=O)(=O)N(CC(=O)NC1CCCC1)C1CCCCC1,n,n,n,n,6.5,n
COc1ccccc1C(=O)C1CCCN(Cc2cn[nH]c2C2CCCCC2)C1 (centres undefined),n,n,n,n,n,n
C=CCOC(=O)c1sc(NC(=O)c2ccc(OC)cc2)nc1C,n,n,n,n,n,n
CCN(Cc1ccncc1)Cc1c(O)ccc2cc(Br)ccc12,x,n,n,n,n,n
CCOc1ccc(CNC(=O)CN2C(=O)CSc3ccc(S(=O)(=O)N4CCOCC4)cc32)cc1OC,n,n,n,n,n,n
O=[N+]([O-])c1c(NCCCO)cc(Sc2ccc(Cl)cc2)c2nonc12,n,n,n,n,n,n
Cn1c(=O)c(NCCO)c2c3c(cccc31)C(=O)c1ccccc1-2,n,n,n,25,n,n
COc1ccccc1C(=O)NC(=Nc1nc2ccccc2o1)NC(=O)c1ccccc1OC,n,-16,n,n,n,n
COc1cccc2sc(Nc3nnc(-c4cccs4)o3)nc12,n,n,19,n,34.1,n
O=C1CC(c2ccco2)CC(O)=C1C=Nc1cc(Cl)ccc1O (centres undefined),n,n,n,6,n,n
Fc1ccc(CNC(=S)NC2CCCCCC2)cc1,n,n,n,n,n,n
CN=C(C)c1c(O)c2ccccc2oc1=O,n,n,n,n,4.9,n
Oc1ccc(/C=N/N(c2ccccc2)c2ccccc2)cc1O,n,n,n,6,n,n
COc1ccc(/C=C/C(=O)Nc2ccccc2C(=O)N2CCCC2)cc1,n,n,n,n,n,n
CC1CCN(S(=O)(=O)c2ccc(NC(=O)c3ccncc3)cc2)CC1,n,n,n,n,n,n
CC(=O)Cc1nsc(NC(=O)c2cccs2)n1,n,n,n,n,12,n
Cc1ccc2c(CN3CCC(C)CC3)cc(=O)oc2c1C,n,n,n,n,n,n
CCC1C/C(=C\c2cc(OC)c(OC)cc2OC)C(=O)/C(=C/c2cc(OC)c(OC)cc2OC)C1 (centres undefined),-10.8,n,n,7,n,n
CC(CCc1ccccc1)NC(=O)CN(C)Cc1ccc(F)cc1 (centres undefined),n,n,n,n,n,-4.5
SMILES,KCNK3 block,KCNK9 inh,KCNQ1 act,KCNQ1 inh,hERG protect,Kir21 block
Cc1ccc(C(O)(CNCc2ccccc2)c2ccccc2)cc1 (centres undefined),n,n,n,n,n,-11
CCOC(=O)CSc1ccc(C(=O)NCCCN2CCOCC2)cc1[N+](=O)[O-],n,n,n,n,n,n
O=C(CSc1nnc(NC(=O)C2CC2)s1)Nc1ccc2c(c1)OCCO2,n,n,n,n,n,n
CCOC(=O)c1c(NS(=O)(=O)Cc2ccccc2)sc2c1CCCC2,n,n,n,n,78,n
O=C(O)Cc1cc(I)c(Oc2ccc(O)c(I)c2)c(I)c1,x,n,n,n,9.9,n
CCOC(=O)C1=C(C)N=C2c3ccccc3C(=O)C2C1c1ccc(Cl)cc1 (centres undefined),-10,-8,n,n,n,n

# Source: PubChem
